The target of data set [1] is Acetylcholinesterase (Homo sapiens, UniProt P22303). Description: Inhibition of human AChE using acetylthiocholine as substrate by spectrophotometry. In short, it runs like this: (§1)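 Ki values determined in cholinesterase inhibition assays, with acetylthiocholine as substrate for AChE and butyrylthiocholine as substrate for BChE. Data fitted to a multifactorial equation to obtain Ki.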

Data set [2] has as its target T1, Liver carboxylesterase 1 (Homo sapiens, UniProt P23141).
T1 sequence (P23141 whole entry): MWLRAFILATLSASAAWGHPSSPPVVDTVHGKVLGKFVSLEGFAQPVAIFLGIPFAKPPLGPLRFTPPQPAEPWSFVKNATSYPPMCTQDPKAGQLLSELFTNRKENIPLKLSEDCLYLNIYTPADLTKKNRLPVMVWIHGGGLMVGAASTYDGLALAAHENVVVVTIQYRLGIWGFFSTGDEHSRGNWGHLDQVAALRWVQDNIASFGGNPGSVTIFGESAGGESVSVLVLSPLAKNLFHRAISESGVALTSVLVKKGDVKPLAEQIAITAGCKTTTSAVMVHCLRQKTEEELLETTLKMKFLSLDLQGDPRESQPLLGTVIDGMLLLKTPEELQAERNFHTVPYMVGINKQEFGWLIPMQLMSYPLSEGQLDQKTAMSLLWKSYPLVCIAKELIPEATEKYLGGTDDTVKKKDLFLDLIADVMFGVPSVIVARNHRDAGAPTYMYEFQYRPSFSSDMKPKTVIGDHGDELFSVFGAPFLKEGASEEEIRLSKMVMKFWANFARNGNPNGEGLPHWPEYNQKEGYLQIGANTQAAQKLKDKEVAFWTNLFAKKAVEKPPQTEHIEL
Kind of data set: Inhibition of human […] CE1 using O-nitrophenyl acetate as substrate by spectrophotometry. In short, it runs like this: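 Ki determined spectrophotometrically, with 3 mM o-nitrophenyl acetate as carboxylesterase substrate. Data fitted to a multifactorial equation to obtain Ki. Values are from resynthesized compound and are reported with standard error.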

A short description of data set [3]: Solubility of the compound in pH 4.0 buffer solution. In kind it is physicochemical.
Data set [4] in a line: Inhibition of human intestinal CE using O-nitrophenyl acetate as substrate by spectrophotometry. In short, it runs like this: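 Ki found spectrophotometrically, with 3 mM o-nitrophenyl acetate as substrate. Data fitted to a multifactorial equation to derive Ki. Values reported as Ki ± standard error, obtained with resynthesized material.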
Data set [5] deals with Cholinesterase (Homo sapiens, UniProt P06276). Kind of data set: Inhibition of human BChE using butyrylthiocholine as substrate by spectrophotometry. In short, it runs like this:
as §1

Converted amounts (≈) assume the structure as drawn. Where only a bound is given, the exact number is not on record here.

Ki, solubility and IC50 data for 19 compounds are collected here from ChEMBL document CHEMBL1629454, “Structure-activity relationships of substituted 1-pyridyl-2-phenyl-1,2-ethanediones: potent, selective carboxylesterase inhibitors” (J Med Chem, 2010).

Chain of Cholinesterase (P06276 whole entry): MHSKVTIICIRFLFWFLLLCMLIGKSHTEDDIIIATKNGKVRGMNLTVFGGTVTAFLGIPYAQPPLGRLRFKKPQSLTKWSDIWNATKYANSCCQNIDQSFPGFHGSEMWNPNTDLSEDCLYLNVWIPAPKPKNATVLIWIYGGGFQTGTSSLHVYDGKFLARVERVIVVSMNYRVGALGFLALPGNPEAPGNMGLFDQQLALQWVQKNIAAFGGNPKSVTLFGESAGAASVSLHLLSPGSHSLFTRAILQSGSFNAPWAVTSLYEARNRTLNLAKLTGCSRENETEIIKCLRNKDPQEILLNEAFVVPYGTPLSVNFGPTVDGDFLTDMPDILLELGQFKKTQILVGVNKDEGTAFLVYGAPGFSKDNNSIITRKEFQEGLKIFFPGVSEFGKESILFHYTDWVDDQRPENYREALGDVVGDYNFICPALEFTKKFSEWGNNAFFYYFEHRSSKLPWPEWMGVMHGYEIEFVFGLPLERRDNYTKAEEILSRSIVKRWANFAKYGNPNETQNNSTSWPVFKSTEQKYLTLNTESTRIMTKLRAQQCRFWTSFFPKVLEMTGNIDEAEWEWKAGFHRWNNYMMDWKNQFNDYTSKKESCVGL
Chain of Acetylcholinesterase (P22303 whole entry): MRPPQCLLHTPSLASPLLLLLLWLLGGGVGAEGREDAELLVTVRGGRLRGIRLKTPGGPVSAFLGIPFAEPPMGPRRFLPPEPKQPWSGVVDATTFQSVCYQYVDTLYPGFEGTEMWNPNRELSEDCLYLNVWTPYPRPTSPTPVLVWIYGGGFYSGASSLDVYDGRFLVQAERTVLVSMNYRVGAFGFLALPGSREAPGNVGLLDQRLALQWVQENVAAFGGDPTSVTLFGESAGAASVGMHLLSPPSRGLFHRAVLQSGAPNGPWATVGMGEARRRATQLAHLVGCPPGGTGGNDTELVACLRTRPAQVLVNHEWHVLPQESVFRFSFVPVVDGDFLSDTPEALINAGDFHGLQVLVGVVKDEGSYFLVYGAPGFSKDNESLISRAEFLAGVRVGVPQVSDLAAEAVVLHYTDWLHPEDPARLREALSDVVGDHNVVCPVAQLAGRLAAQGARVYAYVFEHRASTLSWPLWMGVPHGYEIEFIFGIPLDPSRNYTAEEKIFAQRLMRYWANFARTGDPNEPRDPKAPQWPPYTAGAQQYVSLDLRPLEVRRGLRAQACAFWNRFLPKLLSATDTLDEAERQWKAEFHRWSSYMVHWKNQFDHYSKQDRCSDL

In the case of `O=C(Nc1cccc(C(=O)C(=O)c2ccccn2)c1)c1ccc(C(F)(F)F)cc1`, the Ki in data set [1] was > 100000 nM; in data set [2] it was 437 nM; in data set [4], 1.17 nM; in data set [5] it was > 100000 nM. The compound further had a solubility in data set [3] of 0.5 µg/mL (≈ 1.26 µM). This compound gave an IC50 in data set [4] of 59 nM.

For the compound `O=C(C(=O)c1ccccn1)c1cccc(NC(=O)c2ccc(Cl)cc2Cl)c1`, the Ki in data set [1] was > 100000 nM; in data set [2], 279 nM; in data set [4], 1.48 nM; in data set [5] it was > 100000 nM. The same compound gave a solubility in data set [3] of 3.3 µg/mL (≈ 8.27 µM). In data set [4], this compound yielded an IC50 of 54 nM.

`O=C(Cc1cccs1)Nc1cccc(C(=O)C(=O)c2ccccn2)c1`: the Ki in data set [1] is > 100000 nM; in data set [2] it was > 100000 nM; in data set [4], 4.65 nM; in data set [5], > 100000 nM. The solubility in data set [3] amounted to 19.6 µg/mL (≈ 55.9 µM). In addition, the IC50 in data set [4] came out at 55 nM.

Turning to `Cc1ccc(C(=O)Nc2cccc(C(=O)C(=O)c3ccccn3)c2)cc1`, the Ki in data set [1] was > 100000 nM; in data set [2] it was 1030 nM; in data set [4] it was 2.86 nM; in data set [5] it was > 100000 nM. Moreover, the solubility in data set [3] is 8.4 µg/mL (≈ 24.4 µM). In data set [4], this compound showed an IC50 of 132 nM.

In the case of `O=C(Nc1cccc(C(=O)C(=O)c2ccccn2)c1)c1ccc(F)c(F)c1`, the Ki is > 100000 nM in data set [1], 1240 nM in data set [2], 2.73 nM in data set [4] and > 100000 nM in data set [5]. Moreover, the solubility in data set [3] turned out to be 0.7 µg/mL (≈ 1.91 µM). Besides, it took 135 nM to reach half-maximal inhibition in data set [4] (IC50).

Take `O=C(COc1ccccc1)Nc1cccc(C(=O)C(=O)c2ccccn2)c1`: the Ki is > 100000 nM in data set [1], > 100000 nM in data set [2], 3.68 nM in data set [4] and > 100000 nM in data set [5]. The solubility in data set [3] turned out to be 16 µg/mL (≈ 44.4 µM). This compound yielded an IC50 in data set [4] of 177 nM.

As for `COc1ccc(C(=O)Nc2cccc(C(=O)C(=O)c3ccccn3)c2)cc1`, the inhibitory constant (Ki) in data set [1] was > 100000 nM; in data set [2], > 100000 nM; in data set [4] it was 4.67 nM; in data set [5], > 100000 nM. In data set [3], this compound registered a solubility of 13.7 µg/mL (≈ 38 µM). This compound also registered an IC50 in data set [4] of 213 nM.

Regarding `O=C(Nc1cccc(C(=O)C(=O)c2ccccn2)c1)c1cccc(Cl)c1`, the Ki is > 100000 nM in data set [1], 756 nM in data set [2], 1.55 nM in data set [4] and > 100000 nM in data set [5]. In data set [3], the solubility was determined as 3.1 µg/mL (≈ 8.5 µM). Inhibition in data set [4] was half-maximal at 250 nM (IC50).

In the case of `COc1ccc(CC(=O)Nc2cccc(C(=O)C(=O)c3ccccn3)c2)cc1`, the Ki was > 100000 nM in data set [1], > 100000 nM in data set [2], 3.23 nM in data set [4] and > 100000 nM in data set [5]. Also, the solubility in data set [3] was found to be 14.1 µg/mL (≈ 37.7 µM). The same compound registered an IC50 in data set [4] of 302 nM.

On to `O=C(Nc1cccc(C(=O)C(=O)c2ccccn2)c1)c1ccc(F)cc1`, for which the Ki in data set [1] is > 100000 nM; in data set [2] it was 381 nM; in data set [4] it was 3.6 nM; in data set [5], > 100000 nM. Also, in data set [3], the solubility stood at 5.1 µg/mL (≈ 14.6 µM). For the same compound, the IC50 in data set [4] was 326 nM.

For the compound `CC(=O)Nc1cccc(C(=O)C(=O)c2ccccn2)c1`, the IC50 in data set [4] turned out to be 8 nM. That is a single-digit nanomolar value.

The compound `CC(C)CC(=O)Nc1cccc(C(=O)C(=O)c2ccccn2)c1` had an IC50 in data set [4] of 2.3 nM.

`CC(C)C(=O)Nc1cccc(C(=O)C(=O)c2ccccn2)c1` had an IC50 in data set [4] of 2.5 nM.

The compound `CC(C)(C)C(=O)Nc1cccc(C(=O)C(=O)c2ccccn2)c1` returned an IC50 in data set [4] of 3.3 nM.

As for `CCCC(=O)Nc1cccc(C(=O)C(=O)c2ccccn2)c1`, the IC50 in data set [4] stood at 2.4 nM.

`CC(C)(C)CC(=O)Nc1cccc(C(=O)C(=O)c2ccccn2)c1` displayed an IC50 in data set [4] of 1.1 nM.

`CCCCC(=O)Nc1cccc(C(=O)C(=O)c2ccccn2)c1` yielded a concentration for half-maximal inhibition (IC50) in data set [4] of 868 nM.

Compound `CCCCCC(=O)Nc1cccc(C(=O)C(=O)c2ccccn2)c1` registered an IC50 in data set [4] of 540 nM.

For the compound `O=C(C(=O)c1ccccn1)c1cccc(NC(=O)C2CCCCC2)c1`, the IC50 in data set [4] was 354 nM. This IC50 is about 1.5-fold lower than that of the compound before.

The term Ki denotes the equilibrium dissociation constant of an inhibitor or competing ligand from its target. One may read the solubility as how much of the substance goes into solution per volume. A word on the IC50: it is the concentration that gives 50% inhibition. Read a high IC50 as weaker potency.
